# Reference: ChEMBL document CHEMBL1129566 (J Med Chem, 1996)
# System: Citrobacter freundii
# Experiment: In vitro minimum inhibitory concentration required to produce antibacterial activity against Citrobacter freundii 902
# Type: functional
# Summary of the method: (§1)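 Two-fold agar dilution on Mueller-Hinton agar. Overnight broth cultures diluted in fresh broth to […]; 10⁴ CFU/spot applied by inoculating apparatus onto plates with graded drug concentrations. Incubated 18 h at 37 °C; MIC taken as the lowest concentration giving complete growth inhibition.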
row,Compound,MIC [µg/mL]
1,Nc1nc(/C(=N/O)C(=O)N[C@@H]2C(=O)N3C(C(=O)O)=C(/C=C4/CN(c5ccccc5)C4=O)CS[C@H]23)cs1,4
2,Nc1nc(/C(=N/O)C(=O)N[C@@H]2C(=O)N3C(C(=O)O)=C(/C=C4\CCN(C5CC5)C4=O)CS[C@H]23)cs1,0.12
3,Nc1nc(/C(=N/O)C(=O)N[C@@H]2C(=O)N3C(C(=O)O)=C(/C=C4\CCN(O)C4=O)CS[C@H]23)cs1,0.5
4,Nc1nc(/C(=N/OC2CCCC2)C(=O)N[C@@H]2C(=O)N3C(C(=O)O)=C(/C=C4\CCN(CC(F)(F)F)C4=O)CS[C@H]23)cs1,4

# The remaining lines, values ahead:
row,MIC [µg/mL],Compound
1,0.12,Nc1nc(/C(=N/O)C(=O)N[C@@H]2C(=O)N3C(C(=O)O)=C(/C=C4\CCN(c5ccc(O)c(O)c5)C4=O)CS[C@H]23)cs1
2,0.12,Nc1nc(/C(=N/O)C(=O)N[C@@H]2C(=O)N3C(C(=O)O)=C(/C=C4\CCN(c5cccc([N+](=O)[O-])c5)C4=O)CS[C@H]23)cs1
3,0.12,Cc1cc(N2CC/C(=C\C3=C(C(=O)O)N4C(=O)[C@@H](NC(=O)/C(=N\O)c5csc(N)n5)[C@H]4SC3)C2=O)no1

# System: Escherichia coli
# Experiment: In vitro minimum inhibitory concentration required to produce antibacterial activity against Escherichia coli 25922
# Type: functional
# Summary of the method: as §1
row,Compound,MIC [µg/mL]
1,Nc1nc(/C(=N/O)C(=O)N[C@@H]2C(=O)N3C(C(=O)O)=C(/C=C4/CN(c5ccccc5)C4=O)CS[C@H]23)cs1,2
2,Nc1nc(/C(=N/O)C(=O)N[C@@H]2C(=O)N3C(C(=O)O)=C(/C=C4\CCN(C5CC5)C4=O)CS[C@H]23)cs1,≤ 0.06
3,Nc1nc(/C(=N/O)C(=O)N[C@@H]2C(=O)N3C(C(=O)O)=C(/C=C4\CCN(O)C4=O)CS[C@H]23)cs1,≤ 0.06
4,Nc1nc(/C(=N/OC2CCCC2)C(=O)N[C@@H]2C(=O)N3C(C(=O)O)=C(/C=C4\CCN(CC(F)(F)F)C4=O)CS[C@H]23)cs1,2

# The remaining lines, values ahead:
row,MIC [µg/mL],Compound
1,0.25,Nc1nc(/C(=N/O)C(=O)N[C@@H]2C(=O)N3C(C(=O)O)=C(/C=C4\CCN(c5ccc(O)c(O)c5)C4=O)CS[C@H]23)cs1
2,0.12,Nc1nc(/C(=N/O)C(=O)N[C@@H]2C(=O)N3C(C(=O)O)=C(/C=C4\CCN(c5cccc([N+](=O)[O-])c5)C4=O)CS[C@H]23)cs1
3,0.12,Cc1cc(N2CC/C(=C\C3=C(C(=O)O)N4C(=O)[C@@H](NC(=O)/C(=N\O)c5csc(N)n5)[C@H]4SC3)C2=O)no1

# System: Enterococcus faecalis
# Experiment: In vitro minimum inhibitory concentration required to produce antibacterial activity against Enterococcus faecalis ATCC 29212
# Type: functional
# Summary of the method: as §1
row,Compound,MIC [µg/mL]
1,Nc1nc(/C(=N/O)C(=O)N[C@@H]2C(=O)N3C(C(=O)O)=C(/C=C4/CN(c5ccccc5)C4=O)CS[C@H]23)cs1,0.5
2,Nc1nc(/C(=N/O)C(=O)N[C@@H]2C(=O)N3C(C(=O)O)=C(/C=C4\CCN(C5CC5)C4=O)CS[C@H]23)cs1,1
3,Nc1nc(/C(=N/O)C(=O)N[C@@H]2C(=O)N3C(C(=O)O)=C(/C=C4\CCN(O)C4=O)CS[C@H]23)cs1,4
4,Nc1nc(/C(=N/OC2CCCC2)C(=O)N[C@@H]2C(=O)N3C(C(=O)O)=C(/C=C4\CCN(CC(F)(F)F)C4=O)CS[C@H]23)cs1,8

# Second part, the molecule after the results:
row,MIC [µg/mL],Compound
1,0.5,Nc1nc(/C(=N/O)C(=O)N[C@@H]2C(=O)N3C(C(=O)O)=C(/C=C4\CCN(c5ccc(O)c(O)c5)C4=O)CS[C@H]23)cs1
2,0.12,Nc1nc(/C(=N/O)C(=O)N[C@@H]2C(=O)N3C(C(=O)O)=C(/C=C4\CCN(c5cccc([N+](=O)[O-])c5)C4=O)CS[C@H]23)cs1
3,0.25,Cc1cc(N2CC/C(=C\C3=C(C(=O)O)N4C(=O)[C@@H](NC(=O)/C(=N\O)c5csc(N)n5)[C@H]4SC3)C2=O)no1

# System: Enterobacter cloacae
# Experiment: In vitro minimum inhibitory concentration required to produce antibacterial activity against Enterobacter cloacae 908SSI
# Type: functional
# Summary of the method: as §1
row,Compound,MIC [µg/mL]
1,Nc1nc(/C(=N/O)C(=O)N[C@@H]2C(=O)N3C(C(=O)O)=C(/C=C4/CN(c5ccccc5)C4=O)CS[C@H]23)cs1,4
2,Nc1nc(/C(=N/O)C(=O)N[C@@H]2C(=O)N3C(C(=O)O)=C(/C=C4\CCN(C5CC5)C4=O)CS[C@H]23)cs1,0.12
3,Nc1nc(/C(=N/O)C(=O)N[C@@H]2C(=O)N3C(C(=O)O)=C(/C=C4\CCN(O)C4=O)CS[C@H]23)cs1,16
4,Nc1nc(/C(=N/OC2CCCC2)C(=O)N[C@@H]2C(=O)N3C(C(=O)O)=C(/C=C4\CCN(CC(F)(F)F)C4=O)CS[C@H]23)cs1,4

# More lines, now with the values ahead:
row,MIC [µg/mL],Compound
1,0.25,Nc1nc(/C(=N/O)C(=O)N[C@@H]2C(=O)N3C(C(=O)O)=C(/C=C4\CCN(c5ccc(O)c(O)c5)C4=O)CS[C@H]23)cs1
2,0.25,Nc1nc(/C(=N/O)C(=O)N[C@@H]2C(=O)N3C(C(=O)O)=C(/C=C4\CCN(c5cccc([N+](=O)[O-])c5)C4=O)CS[C@H]23)cs1
3,0.5,Cc1cc(N2CC/C(=C\C3=C(C(=O)O)N4C(=O)[C@@H](NC(=O)/C(=N\O)c5csc(N)n5)[C@H]4SC3)C2=O)no1

# System: Pseudomonas aeruginosa
# Experiment: In vitro minimum inhibitory concentration required to produce antibacterial activity against Pseudomonas aeruginosa ATCC 27853
# Type: functional
# Summary of the method: as §1
row,Compound,MIC [µg/mL]
1,Nc1nc(/C(=N/O)C(=O)N[C@@H]2C(=O)N3C(C(=O)O)=C(/C=C4/CN(c5ccccc5)C4=O)CS[C@H]23)cs1,16
2,Nc1nc(/C(=N/O)C(=O)N[C@@H]2C(=O)N3C(C(=O)O)=C(/C=C4\CCN(C5CC5)C4=O)CS[C@H]23)cs1,8
3,Nc1nc(/C(=N/O)C(=O)N[C@@H]2C(=O)N3C(C(=O)O)=C(/C=C4\CCN(O)C4=O)CS[C@H]23)cs1,8
4,Nc1nc(/C(=N/OC2CCCC2)C(=O)N[C@@H]2C(=O)N3C(C(=O)O)=C(/C=C4\CCN(CC(F)(F)F)C4=O)CS[C@H]23)cs1,8

# Other lines, results leading:
row,MIC [µg/mL],Compound
1,32,Nc1nc(/C(=N/O)C(=O)N[C@@H]2C(=O)N3C(C(=O)O)=C(/C=C4\CCN(c5ccc(O)c(O)c5)C4=O)CS[C@H]23)cs1
2,16,Nc1nc(/C(=N/O)C(=O)N[C@@H]2C(=O)N3C(C(=O)O)=C(/C=C4\CCN(c5cccc([N+](=O)[O-])c5)C4=O)CS[C@H]23)cs1
3,> 32,Cc1cc(N2CC/C(=C\C3=C(C(=O)O)N4C(=O)[C@@H](NC(=O)/C(=N\O)c5csc(N)n5)[C@H]4SC3)C2=O)no1

# System: Staphylococcus aureus
# Experiment: In vitro minimum inhibitory concentration required to produce antibacterial activity against Staphylococcus aureus 743 MRSA
# Type: functional
# Summary of the method: as §1
row,Compound,MIC [µg/mL]
1,Nc1nc(/C(=N/O)C(=O)N[C@@H]2C(=O)N3C(C(=O)O)=C(/C=C4/CN(c5ccccc5)C4=O)CS[C@H]23)cs1,2
2,Nc1nc(/C(=N/O)C(=O)N[C@@H]2C(=O)N3C(C(=O)O)=C(/C=C4\CCN(C5CC5)C4=O)CS[C@H]23)cs1,8
3,Nc1nc(/C(=N/O)C(=O)N[C@@H]2C(=O)N3C(C(=O)O)=C(/C=C4\CCN(O)C4=O)CS[C@H]23)cs1,16
4,Nc1nc(/C(=N/OC2CCCC2)C(=O)N[C@@H]2C(=O)N3C(C(=O)O)=C(/C=C4\CCN(CC(F)(F)F)C4=O)CS[C@H]23)cs1,8

# Further lines, results first:
row,MIC [µg/mL],Compound
1,16,Nc1nc(/C(=N/O)C(=O)N[C@@H]2C(=O)N3C(C(=O)O)=C(/C=C4\CCN(c5ccc(O)c(O)c5)C4=O)CS[C@H]23)cs1
2,4,Nc1nc(/C(=N/O)C(=O)N[C@@H]2C(=O)N3C(C(=O)O)=C(/C=C4\CCN(c5cccc([N+](=O)[O-])c5)C4=O)CS[C@H]23)cs1
3,8,Cc1cc(N2CC/C(=C\C3=C(C(=O)O)N4C(=O)[C@@H](NC(=O)/C(=N\O)c5csc(N)n5)[C@H]4SC3)C2=O)no1

# System: Staphylococcus aureus
# Experiment: In vitro minimum inhibitory concentration required to produce antibacterial activity against Staphylococcus aureus 887MSSA
# Type: functional
# Summary of the method: as §1
row,Compound,MIC [µg/mL]
1,Nc1nc(/C(=N/O)C(=O)N[C@@H]2C(=O)N3C(C(=O)O)=C(/C=C4/CN(c5ccccc5)C4=O)CS[C@H]23)cs1,0.12
2,Nc1nc(/C(=N/O)C(=O)N[C@@H]2C(=O)N3C(C(=O)O)=C(/C=C4\CCN(C5CC5)C4=O)CS[C@H]23)cs1,1
3,Nc1nc(/C(=N/O)C(=O)N[C@@H]2C(=O)N3C(C(=O)O)=C(/C=C4\CCN(O)C4=O)CS[C@H]23)cs1,1
4,Nc1nc(/C(=N/OC2CCCC2)C(=O)N[C@@H]2C(=O)N3C(C(=O)O)=C(/C=C4\CCN(CC(F)(F)F)C4=O)CS[C@H]23)cs1,4

# The remaining lines, values ahead:
row,MIC [µg/mL],Compound
1,2,Nc1nc(/C(=N/O)C(=O)N[C@@H]2C(=O)N3C(C(=O)O)=C(/C=C4\CCN(c5ccc(O)c(O)c5)C4=O)CS[C@H]23)cs1
2,0.5,Nc1nc(/C(=N/O)C(=O)N[C@@H]2C(=O)N3C(C(=O)O)=C(/C=C4\CCN(c5cccc([N+](=O)[O-])c5)C4=O)CS[C@H]23)cs1
3,1,Cc1cc(N2CC/C(=C\C3=C(C(=O)O)N4C(=O)[C@@H](NC(=O)/C(=N\O)c5csc(N)n5)[C@H]4SC3)C2=O)no1

# System: Streptococcus pneumoniae
# Experiment: In vitro minimum inhibitory concentration required to produce antibacterial activity against Streptococcus pneumoniae 1/37(pen r)
# Type: functional
# Summary of the method: as §1
row,Compound,MIC [µg/mL]
1,Nc1nc(/C(=N/O)C(=O)N[C@@H]2C(=O)N3C(C(=O)O)=C(/C=C4/CN(c5ccccc5)C4=O)CS[C@H]23)cs1,2
2,Nc1nc(/C(=N/O)C(=O)N[C@@H]2C(=O)N3C(C(=O)O)=C(/C=C4\CCN(C5CC5)C4=O)CS[C@H]23)cs1,2
3,Nc1nc(/C(=N/O)C(=O)N[C@@H]2C(=O)N3C(C(=O)O)=C(/C=C4\CCN(O)C4=O)CS[C@H]23)cs1,4
4,Nc1nc(/C(=N/OC2CCCC2)C(=O)N[C@@H]2C(=O)N3C(C(=O)O)=C(/C=C4\CCN(CC(F)(F)F)C4=O)CS[C@H]23)cs1,1

# The next lines start with the values.
row,MIC [µg/mL],Compound
1,2,Nc1nc(/C(=N/O)C(=O)N[C@@H]2C(=O)N3C(C(=O)O)=C(/C=C4\CCN(c5ccc(O)c(O)c5)C4=O)CS[C@H]23)cs1
2,2,Nc1nc(/C(=N/O)C(=O)N[C@@H]2C(=O)N3C(C(=O)O)=C(/C=C4\CCN(c5cccc([N+](=O)[O-])c5)C4=O)CS[C@H]23)cs1
3,2,Cc1cc(N2CC/C(=C\C3=C(C(=O)O)N4C(=O)[C@@H](NC(=O)/C(=N\O)c5csc(N)n5)[C@H]4SC3)C2=O)no1

# System: Streptococcus pneumoniae
# Experiment: Minimum inhibitory concentration for antibacterial activity against Streptococcus pneumoniae Q19 (pen s)
# Type: functional
# Summary of the method: as §1
row,Compound,MIC [µg/mL]
1,Nc1nc(/C(=N/O)C(=O)N[C@@H]2C(=O)N3C(C(=O)O)=C(/C=C4/CN(c5ccccc5)C4=O)CS[C@H]23)cs1,0.12
2,Nc1nc(/C(=N/O)C(=O)N[C@@H]2C(=O)N3C(C(=O)O)=C(/C=C4\CCN(C5CC5)C4=O)CS[C@H]23)cs1,0.03
3,Nc1nc(/C(=N/O)C(=O)N[C@@H]2C(=O)N3C(C(=O)O)=C(/C=C4\CCN(O)C4=O)CS[C@H]23)cs1,0.06
4,Nc1nc(/C(=N/OC2CCCC2)C(=O)N[C@@H]2C(=O)N3C(C(=O)O)=C(/C=C4\CCN(CC(F)(F)F)C4=O)CS[C@H]23)cs1,≤ 0.06

# Second part, the molecule after the results:
row,MIC [µg/mL],Compound
1,≤ 0.06,Nc1nc(/C(=N/O)C(=O)N[C@@H]2C(=O)N3C(C(=O)O)=C(/C=C4\CCN(c5ccc(O)c(O)c5)C4=O)CS[C@H]23)cs1
2,≤ 0.06,Nc1nc(/C(=N/O)C(=O)N[C@@H]2C(=O)N3C(C(=O)O)=C(/C=C4\CCN(c5cccc([N+](=O)[O-])c5)C4=O)CS[C@H]23)cs1
3,0.12,Cc1cc(N2CC/C(=C\C3=C(C(=O)O)N4C(=O)[C@@H](NC(=O)/C(=N\O)c5csc(N)n5)[C@H]4SC3)C2=O)no1
